Results on 20 compounds are retold here after ChEMBL document CHEMBL1155318, “Discovery of novel phenethylpyridone derivatives as potent melanin-concentrating hormone 1 receptor antagonists” (Bioorg Med Chem Lett, 2009).

Data set [1] has as its target Delta-type opioid receptor (Homo sapiens, UniProt P41143). As to the kind of experiment: Inhibition of delta-type opioid receptor.
For data set [2], the target named is Mu-type opioid receptor (Homo sapiens, UniProt P35372). As to the kind of experiment: Inhibition of mu-type opioid receptor.
Sequence of Mu-type opioid receptor (P35372 whole entry): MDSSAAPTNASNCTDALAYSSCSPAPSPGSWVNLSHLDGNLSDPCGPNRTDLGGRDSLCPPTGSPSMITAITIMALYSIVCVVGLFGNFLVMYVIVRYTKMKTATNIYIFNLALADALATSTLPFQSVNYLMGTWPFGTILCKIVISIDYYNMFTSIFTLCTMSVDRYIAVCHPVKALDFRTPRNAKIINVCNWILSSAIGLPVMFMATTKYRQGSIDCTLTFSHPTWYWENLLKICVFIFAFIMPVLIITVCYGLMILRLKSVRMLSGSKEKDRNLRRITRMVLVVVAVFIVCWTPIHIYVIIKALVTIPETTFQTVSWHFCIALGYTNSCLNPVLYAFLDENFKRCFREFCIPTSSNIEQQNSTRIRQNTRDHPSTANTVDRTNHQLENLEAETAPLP
In data set [3] the target is Histamine H1 receptor (Homo sapiens, UniProt P35367). As to the kind of experiment: Inhibition of histamine H1 receptor.
Sequence of Histamine H1 receptor (P35367 whole entry): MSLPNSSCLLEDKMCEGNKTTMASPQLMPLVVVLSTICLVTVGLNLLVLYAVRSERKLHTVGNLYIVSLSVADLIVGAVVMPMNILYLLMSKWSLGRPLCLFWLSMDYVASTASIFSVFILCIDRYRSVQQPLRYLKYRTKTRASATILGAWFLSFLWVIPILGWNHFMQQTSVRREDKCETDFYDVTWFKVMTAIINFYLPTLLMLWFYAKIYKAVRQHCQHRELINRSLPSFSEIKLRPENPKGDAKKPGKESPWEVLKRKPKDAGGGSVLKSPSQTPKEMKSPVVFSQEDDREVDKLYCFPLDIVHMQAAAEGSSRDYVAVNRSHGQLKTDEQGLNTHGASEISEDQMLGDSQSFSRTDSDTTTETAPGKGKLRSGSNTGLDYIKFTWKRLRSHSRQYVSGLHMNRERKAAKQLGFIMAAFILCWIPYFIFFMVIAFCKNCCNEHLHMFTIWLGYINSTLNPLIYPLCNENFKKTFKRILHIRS
In data set [4] the target is Histamine H2 receptor (Homo sapiens, UniProt P25021). As to the kind of experiment: Inhibition of histamine H2 receptor.
Sequence of Histamine H2 receptor (P25021 whole entry): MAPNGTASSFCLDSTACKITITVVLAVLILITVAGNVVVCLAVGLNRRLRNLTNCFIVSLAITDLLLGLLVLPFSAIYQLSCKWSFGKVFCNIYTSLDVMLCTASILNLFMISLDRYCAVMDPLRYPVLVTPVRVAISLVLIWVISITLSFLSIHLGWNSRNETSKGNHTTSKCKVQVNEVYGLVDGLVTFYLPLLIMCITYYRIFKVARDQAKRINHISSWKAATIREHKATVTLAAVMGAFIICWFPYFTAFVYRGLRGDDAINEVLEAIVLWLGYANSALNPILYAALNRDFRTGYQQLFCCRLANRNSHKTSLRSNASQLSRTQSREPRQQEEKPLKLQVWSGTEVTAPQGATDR
Data set [5] is described as follows: Metabolic stability in mouse liver microsomes after 30 mmins. The class given is ADME, Microsome. The following applies: read-out: Stability. The method in brief:
(§1)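 Hepatic microsomes (human or mouse) are incubated with compound for 30 min. The read-out is % of parent remaining. Values are means of n = 2.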

Data set [6] is described as follows: Inhibition of adrenergic alpha1 receptor.
Data set [7] addresses Histamine H3 receptor (Homo sapiens, UniProt Q9Y5N1). Kind of data set: Inhibition of histamine H3 receptor.
The target in data set [8] is Histamine H4 receptor (Homo sapiens, UniProt Q9H3N8). As to the kind of experiment: Inhibition of histamine H4 receptor.
Sequence of Histamine H4 receptor (Q9H3N8 whole entry): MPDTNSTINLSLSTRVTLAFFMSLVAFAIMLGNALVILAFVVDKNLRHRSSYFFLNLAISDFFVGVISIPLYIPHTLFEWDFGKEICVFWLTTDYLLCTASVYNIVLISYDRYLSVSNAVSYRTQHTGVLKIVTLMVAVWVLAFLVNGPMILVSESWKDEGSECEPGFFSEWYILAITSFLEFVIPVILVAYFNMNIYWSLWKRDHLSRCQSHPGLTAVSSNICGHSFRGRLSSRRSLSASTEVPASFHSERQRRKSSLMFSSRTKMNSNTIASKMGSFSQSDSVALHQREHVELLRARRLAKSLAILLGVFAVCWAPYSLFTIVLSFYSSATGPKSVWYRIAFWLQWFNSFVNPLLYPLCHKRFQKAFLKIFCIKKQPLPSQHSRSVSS
The target in data set [9] is T1, Melanin-concentrating hormone receptor 1 (Homo sapiens, UniProt Q99705). Kind of data set: Antagonistic activity against MCH1R expressed on CHOK1 cells assessed as intracellular calcium mobilization by FLIPR. The class given is functional, cell-based, CHO-K1.
T1 sequence (Q99705 whole entry): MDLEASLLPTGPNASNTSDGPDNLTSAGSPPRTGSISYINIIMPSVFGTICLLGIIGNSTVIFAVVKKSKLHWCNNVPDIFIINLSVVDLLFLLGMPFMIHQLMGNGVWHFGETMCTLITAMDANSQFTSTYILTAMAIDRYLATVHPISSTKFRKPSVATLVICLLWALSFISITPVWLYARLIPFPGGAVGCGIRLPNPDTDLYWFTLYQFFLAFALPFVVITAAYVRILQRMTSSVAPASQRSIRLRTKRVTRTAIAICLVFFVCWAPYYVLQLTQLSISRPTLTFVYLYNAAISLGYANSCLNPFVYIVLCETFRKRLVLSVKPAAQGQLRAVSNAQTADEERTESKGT
The target in data set [10] is Adenosine receptor A2a (Homo sapiens, UniProt P29274). Kind of data set: Inhibition of adenosine receptor A2A.
Sequence of Adenosine receptor A2a (P29274 whole entry): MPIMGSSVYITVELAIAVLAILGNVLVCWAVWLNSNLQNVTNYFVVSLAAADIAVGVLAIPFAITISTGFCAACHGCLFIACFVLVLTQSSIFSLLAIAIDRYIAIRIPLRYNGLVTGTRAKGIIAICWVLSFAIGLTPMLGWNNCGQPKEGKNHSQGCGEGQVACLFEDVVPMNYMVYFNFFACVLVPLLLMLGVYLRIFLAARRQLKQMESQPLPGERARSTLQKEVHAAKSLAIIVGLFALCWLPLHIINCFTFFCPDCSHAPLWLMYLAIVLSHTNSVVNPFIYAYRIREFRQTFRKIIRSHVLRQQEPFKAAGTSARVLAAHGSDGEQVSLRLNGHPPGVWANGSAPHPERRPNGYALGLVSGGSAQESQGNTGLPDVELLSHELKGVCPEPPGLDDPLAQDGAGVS
Data set [11] deals with Voltage-gated inwardly rectifying potassium channel KCNH2 (Homo sapiens, UniProt Q12809). Kind of data set: Inhibition of human ERG potassium channel 1.
Sequence of Voltage-gated inwardly rectifying potassium channel KCNH2 (Q12809 whole entry): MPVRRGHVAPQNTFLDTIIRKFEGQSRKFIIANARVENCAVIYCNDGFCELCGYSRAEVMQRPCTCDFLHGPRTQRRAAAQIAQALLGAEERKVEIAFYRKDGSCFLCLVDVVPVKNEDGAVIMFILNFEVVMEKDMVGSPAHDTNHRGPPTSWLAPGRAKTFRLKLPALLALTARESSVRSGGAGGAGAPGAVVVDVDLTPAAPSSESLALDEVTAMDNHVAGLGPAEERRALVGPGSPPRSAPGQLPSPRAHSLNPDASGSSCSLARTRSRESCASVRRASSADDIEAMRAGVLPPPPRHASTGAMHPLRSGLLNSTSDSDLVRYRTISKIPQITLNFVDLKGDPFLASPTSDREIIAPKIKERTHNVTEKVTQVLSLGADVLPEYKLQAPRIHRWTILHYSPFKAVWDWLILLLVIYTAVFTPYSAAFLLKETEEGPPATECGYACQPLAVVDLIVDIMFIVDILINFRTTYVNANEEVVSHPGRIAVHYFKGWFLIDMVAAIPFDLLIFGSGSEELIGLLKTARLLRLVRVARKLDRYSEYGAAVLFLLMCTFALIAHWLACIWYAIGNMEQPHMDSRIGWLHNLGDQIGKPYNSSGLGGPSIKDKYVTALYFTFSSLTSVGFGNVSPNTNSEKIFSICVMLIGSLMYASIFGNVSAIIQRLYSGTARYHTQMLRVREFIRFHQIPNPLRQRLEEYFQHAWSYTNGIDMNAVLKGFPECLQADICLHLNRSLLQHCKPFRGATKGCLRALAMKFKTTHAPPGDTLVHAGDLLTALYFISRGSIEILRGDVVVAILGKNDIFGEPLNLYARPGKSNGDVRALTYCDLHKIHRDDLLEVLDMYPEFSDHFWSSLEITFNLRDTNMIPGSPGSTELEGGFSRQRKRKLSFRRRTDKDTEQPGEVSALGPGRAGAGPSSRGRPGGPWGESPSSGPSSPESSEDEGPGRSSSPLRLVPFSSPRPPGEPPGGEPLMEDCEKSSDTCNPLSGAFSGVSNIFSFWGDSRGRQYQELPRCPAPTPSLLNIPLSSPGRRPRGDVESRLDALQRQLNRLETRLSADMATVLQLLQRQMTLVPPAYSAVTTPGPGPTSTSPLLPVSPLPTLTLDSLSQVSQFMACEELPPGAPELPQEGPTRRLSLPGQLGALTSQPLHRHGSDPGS
Data set [12] has as its target T1, Melanin-concentrating hormone receptor 1. As to the kind of experiment: Displacement of [125I]MCH from human recombinant MCH1R expressed on CHOK1 cell membrane. Type of data set: cell membranes, CHO-K1. The procedure, abridged: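 Competition binding with [125I]MCH on membranes of CHO-K1 cells expressing human recombinant MCH-1R. Inhibition of radioligand binding is measured. Values are means of n = 2.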

Data set [13] in a line: Metabolic stability in human liver microsomes after 30 mmins. To be noted: read-out: Stability. The class given is ADME, Microsome. The procedure, abridged:
as §1

Data set [14] deals with Kappa-type opioid receptor (Homo sapiens, UniProt P41145). As to the kind of experiment: Inhibition of kappa-type opioid receptor.
Sequence of Kappa-type opioid receptor (P41145 whole entry): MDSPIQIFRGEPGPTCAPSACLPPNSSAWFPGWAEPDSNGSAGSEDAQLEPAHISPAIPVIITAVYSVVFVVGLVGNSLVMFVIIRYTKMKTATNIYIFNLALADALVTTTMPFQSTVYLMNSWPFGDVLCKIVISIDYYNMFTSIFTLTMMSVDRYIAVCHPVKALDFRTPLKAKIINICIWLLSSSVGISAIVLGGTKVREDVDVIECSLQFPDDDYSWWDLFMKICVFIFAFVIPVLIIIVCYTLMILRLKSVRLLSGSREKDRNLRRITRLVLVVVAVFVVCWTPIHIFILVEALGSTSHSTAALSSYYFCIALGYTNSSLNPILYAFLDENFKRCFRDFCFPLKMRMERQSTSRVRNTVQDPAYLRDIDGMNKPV
Data set [15] addresses T2, Muscarinic acetylcholine receptor M1 (Homo sapiens, UniProt P11229).
T2 sequence (P11229 whole entry): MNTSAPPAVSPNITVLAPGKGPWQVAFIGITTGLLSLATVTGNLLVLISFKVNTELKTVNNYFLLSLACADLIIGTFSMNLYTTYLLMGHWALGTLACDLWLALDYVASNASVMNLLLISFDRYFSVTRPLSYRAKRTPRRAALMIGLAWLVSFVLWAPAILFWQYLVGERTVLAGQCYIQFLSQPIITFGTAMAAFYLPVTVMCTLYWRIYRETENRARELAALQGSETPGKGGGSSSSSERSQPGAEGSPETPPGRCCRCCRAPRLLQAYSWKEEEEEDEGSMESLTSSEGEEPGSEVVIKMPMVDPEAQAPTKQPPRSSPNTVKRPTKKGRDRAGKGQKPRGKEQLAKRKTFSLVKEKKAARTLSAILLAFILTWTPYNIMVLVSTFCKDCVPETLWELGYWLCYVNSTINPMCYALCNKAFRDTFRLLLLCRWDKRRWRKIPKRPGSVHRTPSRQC
As to the kind of experiment: Inhibition of muscarinic M1 receptor.

Where only a bound is given, the exact number is not on record here.

Sequence of Delta-type opioid receptor (P41143 whole entry): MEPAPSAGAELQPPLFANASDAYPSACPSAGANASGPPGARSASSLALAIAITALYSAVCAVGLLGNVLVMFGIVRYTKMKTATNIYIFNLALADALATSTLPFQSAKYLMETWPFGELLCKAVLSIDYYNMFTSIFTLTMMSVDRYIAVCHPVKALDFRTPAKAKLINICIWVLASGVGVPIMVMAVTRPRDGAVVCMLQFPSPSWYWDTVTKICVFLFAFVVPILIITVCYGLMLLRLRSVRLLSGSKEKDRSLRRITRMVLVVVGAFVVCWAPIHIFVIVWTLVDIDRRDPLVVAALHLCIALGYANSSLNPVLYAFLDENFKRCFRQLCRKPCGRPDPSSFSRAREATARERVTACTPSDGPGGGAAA
Sequence of Histamine H3 receptor (Q9Y5N1 whole entry): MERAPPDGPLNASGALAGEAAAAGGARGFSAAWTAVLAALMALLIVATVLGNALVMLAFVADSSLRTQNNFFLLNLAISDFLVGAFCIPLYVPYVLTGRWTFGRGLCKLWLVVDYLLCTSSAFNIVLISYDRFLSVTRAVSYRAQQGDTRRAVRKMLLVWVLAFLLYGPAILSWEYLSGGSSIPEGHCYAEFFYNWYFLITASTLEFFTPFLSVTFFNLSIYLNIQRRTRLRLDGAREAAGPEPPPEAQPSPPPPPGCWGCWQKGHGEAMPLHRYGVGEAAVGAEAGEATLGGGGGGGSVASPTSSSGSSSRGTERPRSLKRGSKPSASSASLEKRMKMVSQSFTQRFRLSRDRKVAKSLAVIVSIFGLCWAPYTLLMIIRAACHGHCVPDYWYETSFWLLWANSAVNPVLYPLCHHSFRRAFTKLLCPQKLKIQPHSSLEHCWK

As to `CCCNCc1ccc(CCn2ccc(OCc3ccc(F)cc3)cc2=O)nc1`, the IC50 in [1], in data set [2], in data set [3], in [4], in data set [6] and in data set [7] was above 5000 nM each time. The IC50 in data set [8] is above 5000 nM; in [9], 27 nM; in data set [10] it was above 5000 nM; in data set [11] it was 5100 nM; in data set [12], 7 nM; in data set [14], above 5000 nM. This compound gave an IC50 in data set [15] above 5000 nM. In addition, the remaining at 30 min in data set [5] worked out at 93%; in data set [13], 91%.

Regarding `CCCNCc1ccc(CCn2ccc(OCc3ccc(F)cc3)cc2=O)cn1`, the remaining at 30 min in data set [5] was 76%; in data set [13] it was 87%. The half-inhibitory concentration (IC50) in data set [12] is 11 nM.

For `O=c1cc(OCc2ccc(F)cc2)ccn1-c1ccc(CN2CCCC2)cc1`, in [12], the concentration for half-maximal inhibition (IC50) is above 1000 nM.

On to `O=c1cc(OCc2ccc(F)cc2)ccn1CCc1ccc(CN2CCCC2)cc1`, for which the remaining at 30 min in [5] stood at 39%; in data set [13] it was 60%. Further, the half-maximal inhibitory concentration (IC50) in data set [12] turned out to be 5 nM.

As to `CCCN(CCC)Cc1ccc(CCn2ccc(OCc3ccc(F)cc3)cc2=O)cc1`, the remaining at 30 min in data set [5] and in data set [13] was 1% in each case. The concentration for half-maximal inhibition (IC50) in [12] was 3.3 nM.

As for `CCCNCc1ccc(COn2ccc(OCc3ccc(F)cc3)cc2=O)cc1`, the values for the remaining at 30 min in data set [5] and in [13] were 74% and 72%, respectively. Also, in data set [12], the half-inhibitory concentration (IC50) is 34 nM.

For `CCCN(Cc1ccc(CCn2ccc(OCc3ccc(F)cc3)cc2=O)cc1)C(C)C`, the results for the remaining at 30 min in data set [5] and in data set [13] were 1% and 4%, respectively. Moreover, the IC50 in data set [12] is 5.2 nM.

As for `O=c1cc(OCc2ccc(F)cc2)ccn1CCc1ccc(N2CCCC2)cc1`, the concentration for half-maximal inhibition (IC50) in data set [12] is above 1000 nM.

As to `CCN(CC)Cc1ccc(CCn2ccc(OCc3ccc(F)cc3)cc2=O)cc1`, the results for the remaining at 30 min in data set [5] and in data set [13] were 26% and 54%, respectively.

For `CCCN(Cc1ccc(CCn2ccc(OCc3ccc(F)cc3)cc2=O)cc1)C1CCCC1`, the remaining at 30 min in [5] and in data set [13] was 1% throughout. Besides, the concentration for half-maximal inhibition (IC50) in data set [12] is 3.5 nM.

For the compound `CCCNCc1ccc(CCn2ccc(OCc3ccc(F)cc3)cc2=O)cc1`, the concentration for half-maximal inhibition (IC50) in data set [1], in [2], in data set [3], in [4], in data set [6] and in [7] was above 5000 nM in each case. The IC50 in data set [8] was above 5000 nM; in data set [9] it was 20 nM; in data set [10], above 5000 nM; in [14], above 5000 nM; in data set [15], above 5000 nM. Also, the figures for the remaining at 30 min in data set [5] and in data set [13] were 62% and 85%, respectively.

For the compound `CCCN(CC)Cc1ccc(CCn2ccc(OCc3ccc(F)cc3)cc2=O)cc1`, the remaining at 30 min turned out to be 6% in [5] and 26% in data set [13]. Further, the concentration for half-maximal inhibition (IC50) in data set [12] turned out to be 4.4 nM.

As for `O=c1cc(OCc2ccc(F)cc2)ccn1-c1cccc(OCCN2CCCC2)c1`, in data set [12], the IC50 is above 1000 nM.

Regarding `O=c1cc(OCc2ccc(F)cc2)ccn1Cc1cccc(OCCCN2CCCC2)c1`, the half-maximal inhibitory concentration (IC50) in data set [12] came to 30 nM.

Regarding `CCCN(C)Cc1ccc(CCn2ccc(OCc3ccc(F)cc3)cc2=O)cc1`, the results for the remaining at 30 min in data set [5] and in data set [13] were 22% and 58%, respectively. The IC50 in data set [12] was 3.5 nM.

As to `CCCN(CCF)Cc1ccc(CCn2ccc(OCc3ccc(F)cc3)cc2=O)cc1`, the remaining at 30 min in [5] and in [13] was 0% throughout. In [12], the half-inhibitory concentration (IC50) is 11 nM.

For `O=c1cc(OCc2ccc(F)cc2)ccn1Cc1cccc(OCCN2CCCC2)c1`, the half-inhibitory concentration (IC50) in data set [12] came out at 29 nM.

Turning to `CCCN(CCOC)Cc1ccc(CCn2ccc(OCc3ccc(F)cc3)cc2=O)cc1`, the remaining at 30 min in data set [5] and in [13] was 0% in each case. The concentration for half-maximal inhibition (IC50) in [12] came to 5.4 nM.

For the compound `O=c1cc(OCc2ccc(F)cc2)ccn1-c1ccc(OCCN2CCCC2)cc1`, in data set [12], the 50% inhibitory concentration (IC50) was 5.6 nM.

For `CCCN(Cc1ccc(CCn2ccc(OCc3ccc(F)cc3)cc2=O)cc1)CC(C)C`, the remaining at 30 min in [5] and in [13] was 0% throughout. Besides, the IC50 in data set [12] stood at 4.9 nM.
